From ChEMBL document CHEMBL2062386, “Discovery of LFF571: an investigational agent for Clostridium difficile infection” (J Med Chem, 2012)
Values after ≈ are worked out from the molar mass of the structure shown. Active and inactive are the calls of the source. No cut-off for these calls is given here.

Tests used:
Staphylococcus aureus [1] = test: Antibacterial activity against Staphylococcus aureus ATCC 49951 infected in CD1 mouse assessed as mouse survival up to 5 days; type: functional; conditions: ATCC 49951, 120 h
Summary of the method: (§1)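 Female CD1 mice (21–25 g) were infected ip with 1 × 10^8 CFU/mouse, 10–100× the minimal lethal dose. E. faecalis NB04025 was given in 50% rat fecal extract and S. aureus ATCC 49951 in 0.9% NaCl. Compound was given by iv tail-vein bolus at 1 and 5 h post-inoculation, at several dose levels (6 mice/group). ED50 with 95% CI was derived by probit analysis of day-5 survival.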

Enterococcus faecalis [2] = test: Antibacterial activity against Enterococcus faecalis ATCC 29212 by broth microdilution method; type: functional
Summary of the method: (§2)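 Broth microdilution MICs were run per CLSI M07-A8 (2009). The strain panel included C. difficile ATCC 43255, E. faecalis ATCC 29212 and S. pyogenes ATCC BAA-595.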

Escherichia coli = test: Inhibition of protein synthesis in Escherichia coli S30 extract at 2 uM after 75 mins by luciferase based luminescence assay relative to GE2270A; type: functional
[3] = Antibacterial activity against Clostridium difficile ATCC 43255 by broth microdilution method; type: functional; conditions: Clostridioides difficile; summary of the method: as §2
[4] = Binding affinity to Escherichia coli GDPNP-labelled EF-Tu by surface plasmon resonance analysis
Enterococcus faecalis [5] = test: Antibacterial activity against Enterococcus faecalis NB04025 infected in CD1 mouse assessed as mouse survival up to 5 days; type: functional; conditions: NB04025, 120 h; summary of the method: as §1
Enterococcus faecium = test: Antibacterial activity against Enterococcus faecium 7130724 by broth microdilution method; type: functional
Staphylococcus aureus [6] = test: Antibacterial activity against Staphylococcus aureus A4.018 by broth microdilution method; type: functional
Streptococcus pyogenes = test: Antibacterial activity against Streptococcus pyogenes ATCC BAA-595 by broth microdilution method; type: functional; summary of the method: as §2
[7] = Antibacterial activity against Clostridium difficile ATCC 43255 infected in golden syrian hamster assessed as survival rate at 20 mg/kg, po qd administered days 1 to 5 measured on days 6 to 21; type: functional; conditions: Clostridioides difficile
Summary of the method: (§3)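 Golden Syrian hamsters got clindamycin 10 mg/kg sc on day −1. On day 0 they were gavaged with ~7.5 × 10^6 CFU C. difficile ATCC 43255 (0.75 mL). From 24 h post-infection they were dosed orally once daily for up to 5 days (8/dose), in a NaOH/PEG-400/2.5% Cremophor EL solution diluted in pH 7.4 PBS. Vehicle controls were included, and animals were observed twice daily through day 21.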

[8] = test system: Clostridium difficile ATCC 43255; test: Antibacterial activity against Clostridium difficile ATCC 43255 infected in golden syrian hamster assessed as decrease in toxin level in cecum after 21 days by ELISA; type: functional; conditions: Caecum
Summary of the method: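 In the clindamycin-pretreated, C. difficile-infected hamster model, oral compound was given once daily on days 1–5. Surviving animals were euthanized at study end (day 21). Cecal homogenates were assayed for C. difficile toxins A and B by Tox A/B II ELISA per kit directions.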

[9] = Antibacterial activity against Clostridium difficile ATCC 43255 infected in golden syrian hamster assessed as survival rate at 0.2 mg/kg, po qd administered days 1 to 5 measured on days 6 to 21; type: functional; conditions: Clostridioides difficile; summary of the method: as §3
[10] = Plasma concentration in Clostridium difficile infected golden syrian hamster at 20 mg/kg, po qd administered for 5 days measured at 3 hrs post dose; type: ADME, organism-based, Mesocricetus auratus; set-up: dose 20 mg/kg, route oral
Summary of the method: (§4)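 C. difficile-infected hamsters received 20 mg/kg orally (0.6 mL at 3.3 mg/mL) once daily for 5 days. At 1 and 3 h after the fifth dose, 3 animals per time point were sampled: plasma (K2-EDTA, cardiac puncture) and cecal contents. Cecal contents were homogenized in PBS/25% acetonitrile (final 1:25 dilution). Samples were protein-precipitated with acetonitrile containing glyburide internal standard.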

[11] = Oral bioavailability in Sprague-Dawley rat; type: ADME, organism-based; conditions: in vivo
Summary of the method: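 Male Sprague–Dawley rats (220–270 g, N = 2 or 3) were used, including iv dosing. Rats were fasted overnight and for 8 h post-dose. Plasma (K2-EDTA) was protein-precipitated with acetonitrile containing glyburide internal standard and analysed by LC–MS/MS (C18, formic acid water/acetonitrile gradient).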

[12] = Drug level in Clostridium difficile infected golden syrian hamster cecum at 20 mg/kg, po qd administered for 5 days measured at 3 hrs post dose; type: ADME, organism-based, Mesocricetus auratus, Caecum; set-up: dose 20 mg/kg, route oral; conditions: read-out: Drug uptake; summary of the method: as §4
[13] = Drug level in Clostridium difficile infected golden syrian hamster cecum at 20 mg/kg, po qd administered for 5 days measured at 1 hr post dose; type: ADME, organism-based, Mesocricetus auratus, Caecum; set-up: dose 20 mg/kg, route oral; conditions: read-out: Drug uptake; summary of the method: as §4
[14] = Plasma concentration in Clostridium difficile infected golden syrian hamster at 20 mg/kg, po qd administered for 5 days measured at 1 hr post dose; type: ADME, organism-based, Mesocricetus auratus; set-up: dose 20 mg/kg, route oral; summary of the method: as §4
[15] = Antibacterial activity against Clostridium difficile ATCC 43255 infected in golden syrian hamster assessed as survival rate at 2 mg/kg, po qd administered days 1 to 5 measured on days 6 to 21; type: functional; conditions: Clostridioides difficile; summary of the method: as §3
[16] = test system: Clostridium difficile ATCC 43255; test: Antibacterial activity against Clostridium difficile ATCC 43255 infected in po dosed golden syrian hamster assessed as survival rate administered qd for days 1 to 5 measured on after 6 to 21 days; type: functional, organism-based; summary of the method: as §3

Compound | ED50 (Staphylococcus aureus [1]) | MIC (Enterococcus faecalis [2]) | inhibition at 2 µM (Escherichia coli) | MIC [3] | Kd [4] | ED50 (Enterococcus faecalis [5]) | MIC (Enterococcus faecium) | MIC (Staphylococcus aureus [6]) | MIC (Streptococcus pyogenes) | survival at 20 mg/kg [7] | Activity [8] | survival at 0.2 mg/kg [9] | concentration at 3 h [12] | concentration at 1 h [13] | survival at 2 mg/kg [15] | other results
CNC(=O)C[C@@H]1NC(=O)c2csc(n2)-c2ccc(-c3nc(N(CCCCCC(=O)O)C(=O)O[C@H]4CC[C@H](C(=O)O)CC4)cs3)nc2-c2csc(n2)-c2csc(n2)[C@H]([C@@H](O)c2ccccc2)NC(=O)CNC(=O)c2nc(sc2COC)[C@H](C(C)C)NC(=O)c2nc1sc2C | 9.6 mg/kg | < 0.06 µg/mL | 67% | 0.06 µg/mL (≈ 0.0435 µM) | 6 nM | 0.8 mg/kg | < 0.06 µg/mL | 0.125 µg/mL (≈ 0.0905 µM) | 1 µg/mL (≈ 0.724 µM) |  |  |  |  |  |  | 
CN[C@H](CC(C)C)C(=O)N[C@H]1C(=O)N[C@@H](CC(N)=O)C(=O)N[C@H]2C(=O)N[C@H]3C(=O)N[C@H](C(=O)N[C@H](C(=O)O)c4cc(O)cc(O)c4-c4cc3ccc4O)[C@H](O)c3ccc(c(Cl)c3)Oc3cc2cc(c3O[C@@H]2O[C@H](CO)[C@@H](O)[C@H](O)[C@H]2O[C@H]2C[C@](C)(N)[C@H](O)[C@H](C)O2)Oc2ccc(cc2Cl)[C@H]1O [VANCOMYCIN] |  |  |  |  |  |  |  |  |  | 25% | Active |  |  |  |  | 
CNC(=O)C[C@@H]1NC(=O)c2csc(n2)-c2ccc(-c3nc(N(CCCCC(=O)O)C(=O)O[C@H]4CC[C@H](C(=O)O)CC4)cs3)nc2-c2csc(n2)-c2csc(n2)[C@H]([C@@H](O)c2ccccc2)NC(=O)CNC(=O)c2nc(sc2COC)[C@H](C(C)C)NC(=O)c2nc1sc2C [LFF-571] | 6.9 mg/kg | < 0.06 µg/mL | 67% | 0.03 µg/mL (≈ 0.022 µM) | 6 nM | 2.2 mg/kg | < 0.06 µg/mL | 0.125 µg/mL (≈ 0.0915 µM) | 1 µg/mL (≈ 0.732 µM) | 100% | Active | 0% | 208 µM | 61 µM | 100% | concentration at 3 h ([10]; golden Syrian, plasma): 0.0052 µM; bioavailability [11]: < 0.1%; concentration at 1 h ([14]; golden Syrian, plasma): 0.0448 µM
CNC(=O)C[C@@H]1NC(=O)c2csc(n2)-c2ccc(-c3nc(NC(=O)[C@H]4CC[C@H](C(=O)O)CC4)cs3)nc2-c2csc(n2)-c2csc(n2)[C@H]([C@@H](O)c2ccccc2)NC(=O)CNC(=O)c2nc(sc2COC)[C@H](C(C)C)NC(=O)c2nc1sc2C | 5.2 mg/kg | 0.06 µg/mL (≈ 0.048 µM) | 30% | 0.06 µg/mL (≈ 0.048 µM) | 43 nM | 0.6 mg/kg | 0.06 µg/mL (≈ 0.048 µM) | 0.125 µg/mL (≈ 0.1 µM) | 4 µg/mL (≈ 3.2 µM) | 100% | Active | 0% | 39 µM | 18 µM | 62.5% | Cp ([10]; in vivo, 3 h, BLD = below limit of detection): BLD; Survival [16]: Dose-dependent effect; Cp ([14]; in vivo, 1 h, BLD = below limit of detection): BLD
CNC(=O)C[C@@H]1NC(=O)c2csc(n2)-c2ccc(-c3nc(N(CCOCC(=O)O)C(=O)O[C@H]4CC[C@H](C(=O)O)CC4)cs3)nc2-c2csc(n2)-c2csc(n2)[C@H]([C@@H](O)c2ccccc2)NC(=O)CNC(=O)c2nc(sc2COC)[C@H](C(C)C)NC(=O)c2nc1sc2C |  | 2 µg/mL (≈ 1.46 µM) | 67% | 0.125 µg/mL (≈ 0.0913 µM) |  |  | 2 µg/mL (≈ 1.46 µM) | 4 µg/mL (≈ 2.92 µM) | 4 µg/mL (≈ 2.92 µM) |  |  |  |  |  |  | 
CNC(=O)C[C@@H]1NC(=O)c2csc(n2)-c2ccc(-c3nc(N(CCCCC(=O)O)C(=O)OC4CC(C(=O)O)C4)cs3)nc2-c2csc(n2)-c2csc(n2)[C@H]([C@@H](O)c2ccccc2)NC(=O)CNC(=O)c2nc(sc2COC)[C@H](C(C)C)NC(=O)c2nc1sc2C (some centres undefined) |  | 0.25 µg/mL (≈ 0.187 µM) | 67% | 0.03 µg/mL (≈ 0.0224 µM) |  |  | 0.25 µg/mL (≈ 0.187 µM) | 0.5 µg/mL (≈ 0.374 µM) | 2 µg/mL (≈ 1.49 µM) |  |  |  |  |  |  | 
